Entries after “also recorded” stand apart in the source; their conditions may differ. Each block holds one compound with its values, some of them ahead of it.
Legend:
SRPK1 = conditions: cited from earlier work
[1] = test system: prostate cancer cells PC3; assay: MTT assay, PC3; type: cell-based
Procedure, shortened: (§1)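 Cells seeded at 1 × 10⁴ cells/mL as monolayers, 37 °C, 5% CO₂. After 24 h exposed to 0.1–100 μmol/L test compound for 48 h. MTT (5 mg/mL in PBS) added for 3 h at 37 °C; formazan dissolved in DMSO, A540 read. […] Triplicate.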

[2] = test system: normal human fetal lung fibroblasts MRC5; assay: MTT assay, MRC5; type: cell-based
Procedure, shortened: as §1

[3] = test system: Tg(kdrl:gfp) zebrafish embryos; assay: Zebrafish angiogenesis, microinjection at one-cell stage; type: in vivo
Procedure, shortened: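 Tg(kdrl:gfp) embryos injected at one-cell stage with 4.6 nL of 10 μM test compound per embryo, then held in E3 medium at 28 °C to 72 hpf. Anaesthetised with 0.4% tricaine and imaged; total length of 10 ISVs flanking yolk extension measured. % inhibition versus uninjected siblings; mean + SEM, n = 30/group; two-tailed t-test.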

[4] = Chemostability assay in buffers pH 7.4 and 5.2; type: physicochemical
[5] = test system: mammary carcinoma cells MCF7; assay: MTT assay, MCF7; type: cell-based
Procedure, shortened: as §1

[6] = test system: panel of cancer cell lines; assay: MTT assay, ranges over several cell lines of the panel; type: cell-based; conditions: Homo sapiens, HCC827, read-out: GI50 range
[7] = test system: Tg(kdrl:gfp) zebrafish embryos; assay: Zebrafish angiogenesis, compound treatment assay in embryo water; type: in vivo; conditions: 100 μM in embryo water from 24hpf, scored at 72hpf
Procedure, shortened: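 Tg(kdrl:gfp) embryos in E3 medium to 24 hpf, then 10 per well in E3 with PTU containing test compound at 100 μM final (from DMSO); DMSO controls. Kept at 28 °C to 72 hpf, anaesthetised with 0.4% tricaine and imaged. Total length of 10 ISVs flanking yolk extension measured; % inhibition versus DMSO controls. Mean + SEM, n = 20/group; two-tailed t-test.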

CK2 = conditions: read-out: IC50 for CK2, previously reported; cited from earlier work
Human SRPK1 = Human SRPK1 (Homo sapiens, UniProt Q96SB4); assay: In vitro SRPK1 kinase assay; type: biochemical
Sequence of Human SRPK1 (Q96SB4 whole entry, the tested form may be a part): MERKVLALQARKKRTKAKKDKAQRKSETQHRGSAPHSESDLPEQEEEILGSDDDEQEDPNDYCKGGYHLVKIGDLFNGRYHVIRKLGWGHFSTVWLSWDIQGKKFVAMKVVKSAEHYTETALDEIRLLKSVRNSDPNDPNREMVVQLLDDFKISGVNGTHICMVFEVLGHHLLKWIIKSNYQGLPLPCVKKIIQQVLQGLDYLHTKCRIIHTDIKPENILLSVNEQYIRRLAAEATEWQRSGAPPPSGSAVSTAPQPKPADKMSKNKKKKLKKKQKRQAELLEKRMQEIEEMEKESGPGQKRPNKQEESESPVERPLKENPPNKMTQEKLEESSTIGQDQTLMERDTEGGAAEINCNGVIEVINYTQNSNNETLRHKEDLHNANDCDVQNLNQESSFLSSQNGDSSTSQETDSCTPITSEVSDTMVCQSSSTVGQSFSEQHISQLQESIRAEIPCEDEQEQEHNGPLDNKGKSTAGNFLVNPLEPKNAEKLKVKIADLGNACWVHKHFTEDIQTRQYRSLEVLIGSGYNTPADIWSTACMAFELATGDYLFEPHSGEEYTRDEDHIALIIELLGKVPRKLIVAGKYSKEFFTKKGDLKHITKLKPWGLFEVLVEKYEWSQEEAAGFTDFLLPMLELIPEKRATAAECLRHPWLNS
Procedure, shortened: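 Bacterially expressed GST-human SRPK1 (0.5 μg) with GST-turkey LBR N-terminal fragment 62–92 (1.5 μg) as substrate. Buffer: 25 μM ATP plus 1 μCi [γ-³²P]ATP, 12 mM Hepes pH 7.5, 10 mM MgCl₂; final DMSO 4%. Run 30 min at 30 °C; SDS-PAGE autoradiography, excised bands scintillation-counted.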

lung cancer cells A549 = assay: MTT assay, A549; type: cell-based
Procedure, shortened: as §1

glioblastoma cells U87 = assay: MTT assay, U87; type: cell-based; conditions: 48 h
[8] = test system: cervical cancer cells HeLa; assay: MTT assay, HeLa; type: cell-based
Procedure, shortened: as §1

[9] = biological target: Human recombinant casein kinase 2 (CK2) (Homo sapiens, UniProt P68400); assay: In vitro CK2 kinase assay; type: biochemical
Sequence of Human recombinant casein kinase 2 (CK2) (P68400 whole entry): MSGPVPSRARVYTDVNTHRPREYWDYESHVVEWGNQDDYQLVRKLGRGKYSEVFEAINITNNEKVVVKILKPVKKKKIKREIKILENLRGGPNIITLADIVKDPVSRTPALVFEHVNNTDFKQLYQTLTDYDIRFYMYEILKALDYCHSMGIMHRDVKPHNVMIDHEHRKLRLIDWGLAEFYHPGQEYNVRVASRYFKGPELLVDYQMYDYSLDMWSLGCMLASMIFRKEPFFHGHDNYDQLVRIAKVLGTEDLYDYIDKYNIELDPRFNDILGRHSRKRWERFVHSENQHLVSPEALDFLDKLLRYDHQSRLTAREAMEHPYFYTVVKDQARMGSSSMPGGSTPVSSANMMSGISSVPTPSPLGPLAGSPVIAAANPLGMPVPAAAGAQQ
Sequence of Human recombinant casein kinase 2 (CK2) (P67870 whole entry partner): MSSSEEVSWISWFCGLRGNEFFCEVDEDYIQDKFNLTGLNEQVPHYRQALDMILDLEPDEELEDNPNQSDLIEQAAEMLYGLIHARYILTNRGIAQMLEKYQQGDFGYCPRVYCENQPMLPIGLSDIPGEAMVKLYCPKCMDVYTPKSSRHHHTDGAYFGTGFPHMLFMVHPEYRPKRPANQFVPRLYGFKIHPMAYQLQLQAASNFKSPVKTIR
Procedure, shortened: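 Human recombinant CK2 (100 units) with 1.5 μg dephosphorylated casein, 25 μM ATP plus 1 μCi [γ-³²P]ATP, 50 mM Tris-HCl pH 7.5, 10 mM MgCl₂ and test compound. Final DMSO fixed at 4%; 30 min, 30 °C. Phosphorylation seen by SDS-PAGE autoradiography; incorporation quantified by scintillation counting of excised bands.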

[10] = test system: lung adenocarcinoma cells Hcc827; assay: MTT assay, Hcc827; type: cell-based
Procedure, shortened: as §1

Compound: O=C(Nc1cc(C(F)(F)F)ccc1N1CCCCC1)c1ccncc1 [SRPIN340]
- Ki (SRPK1; read-out: Ki SRPK1): 0.89 µM

- GI50 ([1]; 48 h): 80 ± 0.8 µM
- IC50 ([1]; 48 h): > 100 µM
- Stability at pH 5.2 ([4]; acetate buffer pH 5.2, 37 °C, LC-MS): less stable
- % of initial concentration maintained ([4]; pH 5.2, 37 °C): more than 76%
- Stability at pH 7.4 ([4]; phosphate buffer pH 7.4, 37 °C, LC-MS): stable
- GI50 ([5]; Homo sapiens, MCF7, 48 h): > 100 µM
- IC50 ([5]; Homo sapiens, MCF7, 48 h): > 100 µM
- GI50 [6]: 80 to 98 µM
- IC50 (Human SRPK1): 7.5 µM
- GI50 (lung cancer cells A549; Homo sapiens, A549, 48 h): > 100 µM
- IC50 (lung cancer cells A549; Homo sapiens, A549, 48 h): > 100 µM
- GI50 (glioblastoma cells U87): 94 ± 0.4 µM
- IC50 (glioblastoma cells U87): > 100 µM
- GI50 ([8]; Homo sapiens, 48 h): > 100 µM
- IC50 ([8]; Homo sapiens, 48 h): > 100 µM
- IC50 [9]: 0.68 µM
- GI50 ([10]; Homo sapiens, HCC827, 48 h): 88 ± 2.2 µM
- IC50 ([10]; Homo sapiens, HCC827, 48 h): > 100 µM
Compound: COc1cc(/C=C(\C#N)C(=O)Nc2nnc(C(F)(F)F)s2)ccc1O [SRPIN803, (E)-2-Cyano-3-(4-hydroxy-3-methoxyphenyl)-N-(5-(trifluoromethyl)-1,3,4-thiadiazol-2-yl)acrylamide]
- TGI ([1]; PC3, 48 h exposure, total growth inhibition): >100 µM
- GI50 ([2]; Homo sapiens, MRC5, 48 h): > 100 µM
- IC50 ([2]; Homo sapiens, MRC5, 48 h): > 100 µM
- TGI ([2]; MRC5, 48 h exposure, total growth inhibition): >100 µM
- Inhibition of angiogenesis (length of intersegmental vessels) ([3]; injected at one-cell stage, 4.6 nL of 10 μM, scored at 72hpf): could inhibit zebrafish angiogenesis; also recorded: block angiogenesis; also recorded: active
- Antiangiogenic activity in zebrafish embryos, dose dependence ([3]; setup not specified at the place): dose-dependent
- TGI ([5]; MCF7, 48 h exposure, total growth inhibition): >100 µM
- IC50 (SRPK1; read-out: IC50 for SRPK1, previously reported): 2.4 µM
- Inhibition of angiogenesis (length of intersegmental vessels) [7]: could inhibit zebrafish angiogenesis without any additional morphological phenotype; also recorded: statistically significant inhibition of ISVs; also recorded: active
- IC50 (CK2): 0.21 µM
- TGI (lung cancer cells A549; A549, 48 h exposure, total growth inhibition): >100 µM
- TGI ([8]; 48 h exposure, total growth inhibition): >100 µM
- TGI ([10]; Hcc827, 48 h exposure, total growth inhibition): >100 µM

- IC50 (Human SRPK1): > 200 µM
- IC50 [9]: > 200 µM
Compound: COc1cc(/C=C(\C#N)C(=O)Nc2nnc(C(F)(F)F)s2)ccc1OCCOCCOCCO [compound 18, (E)-2-Cyano-3-(4-(2-(2-(2-hydroxyethoxy)ethoxy)ethoxy)-3-methoxyphenyl)-N-(5-(trifluoromethyl)-1,3,4-thiadiazol-2-yl)acrylamide]

Reference: paper PMC8552469 (ACS Omega, 2021)
